Test results taken from ChEMBL document CHEMBL4706672 (J Med Chem, 2021).
The source made the active and inactive calls. The rule behind the calls is not given here.

How the values were obtained:
[1] = biological target: Protein cereblon/E3 SUMO-protein ligase NSE2 (Homo sapiens) (UniProt Q96SW2+Q96MF7); test: Protac activity at CRBN/NSMCE2 in human BxPC-3 cells assessed as NSMCE2 degradation incubated for 16 hrs by proteomic analysis; format: cell-based
Procedure, shortened: (§1)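 TMT 10plex proteomics. […] Samples (75 μg) were reduced with DTT, alkylated with 2-chloroacetamide, acetone-precipitated, trypsin-digested overnight at 37 °C and TMT-labeled for LC-MS/MS relative quantitation.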

[2] = biological target: Protein cereblon/Protein PRRC2B (Homo sapiens) (UniProt Q96SW2+Q5JSZ5); test: Protac activity at CRBN/PRRC2B in human BxPC-3 cells assessed as PRRC2B degradation incubated for 16 hrs by proteomic analysis; format: cell-based; procedure, shortened: as §1
[3] = biological target: T1, Protein cereblon/E3 ubiquitin-protein ligase ZFP91 (Homo sapiens, UniProt Q96SW2+Q96JP5); test: Protac activity at CRBN/ZFP91 in human BxPC-3 cells assessed as induction of ZF91 degradation incubated for 4 hrs by western blot analysis; format: cell-based
Procedure, shortened: (§2)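 BxPC-3 cells treated for 4, 16 or 24 h across a concentration series. ZFP91 immunoblotted against GAPDH; bands quantified by densitometry, DC50 calculated from dose-response curves of the densitometry.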
Target sequence in this assay (Q96JP5 2-570 partner limits assumed): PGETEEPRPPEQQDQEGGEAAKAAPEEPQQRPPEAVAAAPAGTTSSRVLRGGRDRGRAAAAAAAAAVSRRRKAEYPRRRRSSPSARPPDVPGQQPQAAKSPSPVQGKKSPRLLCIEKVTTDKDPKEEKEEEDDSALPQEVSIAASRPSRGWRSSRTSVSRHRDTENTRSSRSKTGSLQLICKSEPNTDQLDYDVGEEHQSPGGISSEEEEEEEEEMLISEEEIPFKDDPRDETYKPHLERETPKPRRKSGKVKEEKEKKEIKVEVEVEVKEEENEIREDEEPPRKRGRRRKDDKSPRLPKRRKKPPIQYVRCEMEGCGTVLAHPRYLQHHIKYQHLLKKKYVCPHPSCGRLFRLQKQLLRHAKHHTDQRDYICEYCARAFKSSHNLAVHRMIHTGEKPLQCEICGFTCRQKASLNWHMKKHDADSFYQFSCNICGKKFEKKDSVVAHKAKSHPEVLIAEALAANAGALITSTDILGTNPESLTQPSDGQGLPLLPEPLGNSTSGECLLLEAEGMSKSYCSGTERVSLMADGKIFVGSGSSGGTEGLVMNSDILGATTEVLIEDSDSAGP
Target sequence in this assay (Q96SW2 whole entry): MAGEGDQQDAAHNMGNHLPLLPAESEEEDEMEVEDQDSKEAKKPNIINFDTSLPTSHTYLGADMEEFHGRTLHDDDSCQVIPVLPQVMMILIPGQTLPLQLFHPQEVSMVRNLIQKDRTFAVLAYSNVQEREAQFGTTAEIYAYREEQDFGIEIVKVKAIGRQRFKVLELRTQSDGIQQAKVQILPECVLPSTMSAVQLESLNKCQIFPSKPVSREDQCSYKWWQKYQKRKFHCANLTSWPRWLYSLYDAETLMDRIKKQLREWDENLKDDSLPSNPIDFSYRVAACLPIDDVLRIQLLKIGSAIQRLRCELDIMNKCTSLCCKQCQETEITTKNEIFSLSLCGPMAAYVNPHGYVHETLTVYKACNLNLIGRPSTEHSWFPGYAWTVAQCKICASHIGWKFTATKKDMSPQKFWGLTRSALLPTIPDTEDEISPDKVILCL

[4] = Upregulation of Arx protein levels in human BxPC-3 cells incubated for 16 hrs by proteomic analysis; format: functional
Procedure, shortened: (§3)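 BxPC-3 cells exposed 16 h in triplicate (control, PROTAC) or duplicate (other arms); lysed in RIPA at 4 °C, 75 μg protein per sample. Reduced with DTT (1 h, 55 °C), alkylated with 2-chloroacetamide, acetone-precipitated, trypsin-digested overnight at 37 °C, TMT 10plex labelled, relative quantitation by LC-tandem MS.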

[5] = biological target: Protein cereblon/Dynein light chain Tctex-type 1 (Homo sapiens) (UniProt Q96SW2+P63172); test: Protac activity at CRBN/DYNLT1 in human BxPC-3 cells assessed as DYNLT1 degradation incubated for 16 hrs by proteomic analysis; format: cell-based; procedure, shortened: as §1
[6] = test system: HEK293; test: Antiproliferative activity against human HEK293 cells assessed as reduction in cell viability incubated for 24 hrs by MTT assay; format: functional, cell-based; conditions: HEK293, 24 h
Procedure, shortened: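 HEK-293 cells were treated with compound for 24 h, in parallel with the luciferase reporter assay. Viability was read by MTT absorbance at 570 nm, and IC50 was taken from three independent experiments.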

[7] = test system: MIA PaCa-2; test: Effect on NQO1 expression in human MIA PaCa-2 cells at […] to 1 uM incubated for 16 hrs by western blot analysis; format: functional, cell-based; conditions: dose 0.5-1 µM
Procedure, shortened: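 Cells were seeded in 6-well plates (BxPC-3 500 × 10^3, MIA PaCa-2 200 × 10^3 cells/well) and exposed to compound for 16 h. Lysis was at 4 °C by sonication in Tris/NaCl/Triton/SDS buffer, pH 7.4, with protease and phosphatase inhibitors. Lysates were run on SDS-PAGE, transferred to PVDF and probed for STAT3, pSTAT3 and NQO1 with GAPDH as loading control. Immunoblots were imaged on an Odyssey system.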

[8] = biological target: Protein cereblon/Transmembrane protease serine 4 (Homo sapiens) (UniProt Q9NRS4+Q96SW2); test: Protac activity at CRBN/TMPRSS4 in human BxPC-3 cells assessed as TMPRSS4 degradation incubated for 16 hrs by proteomic analysis; format: cell-based; procedure, shortened: as §3
Chain of Protein cereblon/Transmembrane protease serine 4 (Homo sapiens) (Q96SW2 whole entry, looked up): as the sequence (Q96SW2 whole entry) above
Chain of Protein cereblon/Transmembrane protease serine 4 (Homo sapiens) (Q9NRS4 whole entry, looked up): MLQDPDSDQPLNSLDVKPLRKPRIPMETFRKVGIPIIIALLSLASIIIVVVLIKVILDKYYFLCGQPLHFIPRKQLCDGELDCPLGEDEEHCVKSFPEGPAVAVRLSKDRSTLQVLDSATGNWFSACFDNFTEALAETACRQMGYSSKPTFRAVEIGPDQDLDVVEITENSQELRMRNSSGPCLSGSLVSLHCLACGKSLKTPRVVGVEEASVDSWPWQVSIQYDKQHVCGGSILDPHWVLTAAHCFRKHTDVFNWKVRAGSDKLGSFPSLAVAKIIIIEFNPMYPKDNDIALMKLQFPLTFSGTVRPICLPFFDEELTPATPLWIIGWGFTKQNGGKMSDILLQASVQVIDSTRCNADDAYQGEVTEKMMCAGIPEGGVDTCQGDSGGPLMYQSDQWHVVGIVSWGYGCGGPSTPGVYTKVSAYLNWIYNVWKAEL

[9] = Upregulation of AFF1 protein levels in human BxPC-3 cells incubated for 16 hrs by proteomic analysis; format: functional; procedure, shortened: as §3
[10] = test system: BXPC-3; test: Antiproliferative activity against human BxPC-3 cells harboring ZFP91siRNA assessed as reduction in cell viability incubated for 48 hrs by MTT assay; format: functional, cell-based; conditions: BXPC-3, 48 h
Procedure, shortened: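 BxPC-3 cells were transfected with ZFP91 siRNA or scrambled control siRNA using Lipofectamine RNAiMAX in Opti-MEM, 5 pmol siRNA per complex. Compound was added together with the siRNA complex.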

[11] = biological target: Protein cereblon/Serine/threonine-protein kinase PLK1 (Homo sapiens) (UniProt P53350+Q96SW2); test: Protac activity at CRBN/PLK1 in human BxPC-3 cells assessed as PKL1 degradation incubated for 16 hrs by proteomic analysis; format: cell-based; procedure, shortened: as §1
[12] = Upregulation of ABCB6 protein levels in human BxPC-3 cells incubated for 16 hrs by proteomic analysis; format: functional; procedure, shortened: as §3
[13] = biological target: Protein cereblon/45 kDa calcium-binding protein (Homo sapiens) (UniProt Q96SW2+Q9BRK5); test: Protac activity at CRBN/SDF4 in human BxPC-3 cells assessed as SDF4 degradation incubated for 16 hrs by proteomic analysis; format: cell-based; procedure, shortened: as §1
Chain of Protein cereblon/45 kDa calcium-binding protein (Homo sapiens) (Q96SW2 whole entry, looked up): as the sequence (Q96SW2 whole entry) above
Chain of Protein cereblon/45 kDa calcium-binding protein (Homo sapiens) (Q9BRK5 whole entry, looked up): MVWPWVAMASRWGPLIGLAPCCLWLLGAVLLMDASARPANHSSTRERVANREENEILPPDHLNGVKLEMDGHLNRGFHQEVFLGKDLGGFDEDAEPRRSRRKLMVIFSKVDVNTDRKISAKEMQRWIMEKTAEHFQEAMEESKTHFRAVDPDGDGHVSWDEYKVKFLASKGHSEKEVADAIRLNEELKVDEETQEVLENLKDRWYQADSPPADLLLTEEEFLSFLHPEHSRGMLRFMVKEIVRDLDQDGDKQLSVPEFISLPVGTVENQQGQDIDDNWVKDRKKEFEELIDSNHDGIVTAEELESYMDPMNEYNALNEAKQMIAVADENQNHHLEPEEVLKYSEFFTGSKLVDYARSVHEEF

[14] = Upregulation of HMGCR protein levels in human BxPC-3 cells incubated for 16 hrs by proteomic analysis; format: functional; procedure, shortened: as §3
[15] = biological target: Protein cereblon/Eukaryotic peptide chain release factor GTP-binding subunit ERF3A (Homo sapiens) (UniProt Q96SW2+P15170); test: Protac activity at CRBN/GSPT in human BxPC-3 cells assessed as degradation of GSPT at 1 to 3 uM incubated for 16 hrs by western blot analysis; format: cell-based; conditions: dose 1-3 µM
Procedure, shortened: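 BxPC-3 cells were treated with compound for 16 h, then lysed and immunoblotted for GSPT (1:1000) alongside GAPDH. Detection used fluorescent secondary antibodies on an Odyssey imager, and bands were quantified by densitometry.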

[16] = biological target: Protein cereblon/Melanoma-associated antigen D1 (Homo sapiens) (UniProt Q96SW2+Q9Y5V3); test: Protac activity at CRBN/MAGED1 in human BxPC-3 cells assessed as MAGED1 degradation incubated for 16 hrs by proteomic analysis; format: cell-based; procedure, shortened: as §1
[17] = biological target: Protein cereblon/Signal transducer and activator of transcription 3 (Homo sapiens, UniProt P40763+Q96SW2); test: Protac activity at CRBN/STAT3 in human BxPC-3 cells assessed as decrease in STAT3 expression level at 5 uM after 16 hrs by western blot analysis; format: cell-based
Procedure, shortened: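 BxPC-3 cells seeded at 500 × 10^3 per well in 6-well plates, treated 16 h. Sonication lysis at 4 °C in Tris/NaCl/Triton/SDS buffer pH 7.4 with protease and phosphatase inhibitors, BCA protein assay, SDS-PAGE, PVDF transfer. Probed for STAT3, pSTAT3 and NQO1 with GAPDH loading control; fluorescent secondary detection.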

[18] = biological target: T1, Protein cereblon/E3 ubiquitin-protein ligase ZFP91; test: Protac activity at CRBN/ZFP91 in human BxPC-3 cells assessed as induction of ZF91 degradation at 1 uM incubated for 16 hrs by western blot analysis; format: cell-based; procedure, shortened: as §2
Target sequence in this assay (Q96JP5 2-570 partner limits assumed): as the sequence (Q96JP5 2-570 partner limits assumed) above
Target sequence in this assay (Q96SW2 whole entry): as the sequence (Q96SW2 whole entry) above

[19] = biological target: Protein cereblon/SET domain-containing protein 4 (Homo sapiens) (UniProt Q96SW2+Q9NVD3); test: Protac activity at CRBN/SETD4 in human BxPC-3 cells assessed as SETD4 degradation incubated for 16 hrs by proteomic analysis; format: cell-based; procedure, shortened: as §1
Chain of Protein cereblon/SET domain-containing protein 4 (Homo sapiens) (Q96SW2 whole entry, looked up, the tested form may be a part): as the sequence (Q96SW2 whole entry) above
Chain of Protein cereblon/SET domain-containing protein 4 (Homo sapiens) (Q9NVD3 whole entry, looked up, the tested form may be a part): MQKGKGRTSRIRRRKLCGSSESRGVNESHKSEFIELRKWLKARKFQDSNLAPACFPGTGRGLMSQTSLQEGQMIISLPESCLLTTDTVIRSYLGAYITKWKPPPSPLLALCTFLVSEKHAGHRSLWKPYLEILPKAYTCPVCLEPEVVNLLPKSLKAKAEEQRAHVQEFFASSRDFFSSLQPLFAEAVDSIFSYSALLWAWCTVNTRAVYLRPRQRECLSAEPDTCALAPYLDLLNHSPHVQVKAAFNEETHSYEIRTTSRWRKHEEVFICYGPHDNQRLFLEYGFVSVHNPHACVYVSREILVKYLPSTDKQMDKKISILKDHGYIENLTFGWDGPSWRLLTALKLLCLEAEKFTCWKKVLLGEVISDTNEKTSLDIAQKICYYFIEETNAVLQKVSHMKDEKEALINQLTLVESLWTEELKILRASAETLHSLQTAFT

[20] = biological target: T1, Protein cereblon/E3 ubiquitin-protein ligase ZFP91; test: Protac activity at CRBN/ZFP91 in human BxPC-3 cells assessed as induction of ZF91 degradation incubated for 24 hrs by western blot analysis; format: cell-based; procedure, shortened: as §2
Target sequence in this assay (Q96SW2 whole entry): as the sequence (Q96SW2 whole entry) above
Target sequence in this assay (Q96JP5 whole entry): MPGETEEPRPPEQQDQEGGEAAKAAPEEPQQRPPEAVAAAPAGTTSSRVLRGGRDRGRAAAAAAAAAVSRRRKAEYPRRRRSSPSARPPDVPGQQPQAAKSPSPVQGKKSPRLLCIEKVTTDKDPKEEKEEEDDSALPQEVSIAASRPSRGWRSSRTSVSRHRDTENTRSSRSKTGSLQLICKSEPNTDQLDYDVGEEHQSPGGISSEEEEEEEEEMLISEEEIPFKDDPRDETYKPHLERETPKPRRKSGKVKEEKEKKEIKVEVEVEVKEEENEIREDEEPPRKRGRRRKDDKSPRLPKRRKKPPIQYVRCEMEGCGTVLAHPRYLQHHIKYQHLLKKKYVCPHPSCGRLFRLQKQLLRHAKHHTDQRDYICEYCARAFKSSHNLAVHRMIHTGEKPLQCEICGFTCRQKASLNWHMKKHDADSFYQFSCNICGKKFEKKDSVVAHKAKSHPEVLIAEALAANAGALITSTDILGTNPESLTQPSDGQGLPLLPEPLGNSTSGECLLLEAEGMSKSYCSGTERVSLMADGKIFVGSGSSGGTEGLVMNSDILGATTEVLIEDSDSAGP

[21] = test system: BXPC-3; test: Reduction in NQO1 expression in human BxPC-3 cells at 2 to 6 uM incubated for 16 hrs in presence of protein synthesis inhibitor cycloheximide by western blot analysis; conditions: dose 2-6 µM
[22] = Upregulation of IL1RL1 protein levels in human BxPC-3 cells incubated for 16 hrs by proteomic analysis; format: functional; procedure, shortened: as §3

With `O=C1CCC(N2C(=O)c3cccc(NCCCCCC4CCN(CCNC(=O)c5cc6c(o5)C(=O)c5ccccc5C6=O)CC4)c3C2=O)C(=O)N1` (configuration not stated) the log2FC [1] was -0.63, the log2FC [2] was -0.63 and the Activity [3] was “inactive”. It also gave a log2FC [4] of 1.54, a log2FC [5] of -0.97 and an IC50 [6] of 8.7 µM. The Activity [7] was “inactive”, the log2FC [8] was -1.27 and the log2FC [9] was 0.67. For the same compound, the IC50 [10] was 1.2 µM, the log2FC [11] was -1.25 and the log2FC [12] was 0.68. The log2FC [13] was -0.67, the log2FC [14] was 0.83 and the Activity [15] was “inactive”. For the same compound, the log2FC [16] was -0.9, the Activity [17] was “Active” and the Activity [18] was “Active”. For the same compound, the log2FC [19] was -0.86, the DC50 [20] was 0.06 µM and the Activity [21] was “inactive”. It also gave a log2FC [22] of 1.24.
